Source: PubChem BioAssay (several laboratories)
This is a sample that favours compounds with a hit; in the whole collection about 2% have one here.
NTR1 ag = activates human neurotensin receptor 1; P30989; NTR1-U2OS beta-arrestin-GFP spot imaging, agonist mode; activation, % at 20 µM; 0.17% of 330,000 active; AID 493036;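 active = activation at or above 40% of the spot to cytoplasm intensity ratio, with at least 20 cells analyzed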;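 note: 0% = DMSO without peptide and 100% = 100 nM NTR1 peptide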
CAL PDZ FP-1 = blocks peptide binding to the human CAL PDZ domain. purified CAL PDZ, TMR-peptide fluorescence polarization, 1 h. inhibition, % at 24.9 µM. 0.92% of 300,000 active. AID 602252;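 active = mean inhibition of at least 30% with at least half of replicates also reaching 30%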;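 note: 0% = DMSO neutral control and 100% = excess unlabeled competitor peptide PRC23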
PKA-R1A act = PKA-R1A complex activation; P00514+P68181; PKA-R1A dissociation, Cy5-IP20 fluorescence polarization; scaled: DMSO 0%, 113 µM cGMP 100%; activation, % at 11.4 µM; 0.083% of 340,000 active; AID 504707;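 active = percent activation above the mean of all tested compounds plus 3 SD, cut at about 19% in these data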;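 note: higher means more PKAc released from R1A so a rise in polarization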
dFosB activator = enhances mouse delta FosB homodimer DNA binding | P13346 | purified delta FosB, TAMRA-CDK5 oligo fluorescence polarization; percent of positive-control signal above neutral wells | activation, % at 25 µM | 0.99% of 340,000 active | AID 493131;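 active = mean activation above about 17%, with every replicate also reaching it, limit read from the data, passing the limit was not always enough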
CAL PDZ FP-2 = human CAL PDZ-peptide interaction inhibition; Q9HD26; purified CAL PDZ, TMR-peptide fluorescence polarization, 1 h; inhibition, % at 20 µM; 0.02% of 330,000 active;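 active = highest replicate inhibition of at least 40%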;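 note: plate controls were DMSO neutral control wells for no effect and unlabeled competitor peptide control wells for full effect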
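System: tagged CAL PDZ domain. Schedule: 1 h room-temperature incubation prior to read. Signal: fluorescence polarization (mP). Measure: percent inhibition from loss of millipolarization.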
PKA-R2B activ = PKA-R2B complex activation; P22694+P31323; PKA-R2B holoenzyme dissociation, Cy5-IP20 fluorescence polarization; R2B truncated from residue 108, S112A mutant; 0% DMSO only, 100% 113 µM cGMP; activation, % at 11.4 µM; 0.079% of 340,000 active; AID 504700;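 active = activation above a cutoff set at the mean over all compounds plus 3 SD, cut at about 18% in these data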;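 note: higher means more holoenzyme dissociation and a rise in polarization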
Target sequence (P31323 whole entry, looked up, other chains not shown, the tested form may be a part): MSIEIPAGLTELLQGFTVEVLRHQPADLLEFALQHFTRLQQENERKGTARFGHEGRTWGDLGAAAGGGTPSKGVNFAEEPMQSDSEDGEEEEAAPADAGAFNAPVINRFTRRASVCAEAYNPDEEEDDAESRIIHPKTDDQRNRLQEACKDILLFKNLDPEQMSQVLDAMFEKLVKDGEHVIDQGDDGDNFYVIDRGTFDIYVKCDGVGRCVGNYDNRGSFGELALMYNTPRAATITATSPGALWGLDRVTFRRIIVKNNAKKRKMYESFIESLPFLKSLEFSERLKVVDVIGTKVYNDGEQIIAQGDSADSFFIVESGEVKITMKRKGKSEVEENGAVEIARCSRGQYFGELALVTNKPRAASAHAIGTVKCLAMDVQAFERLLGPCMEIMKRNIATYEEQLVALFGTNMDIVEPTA
* hit, by the source's call.

For CCOC(=O)CSc1nc(=O)n2cccc(C)c2n1 the results were NTR1 ag 1, CAL PDZ FP-1 7, dFosB activator -2 and CAL PDZ FP-2 -1.
Screening O=C(CCl)Nc1cccc(S(=O)(=O)NC2=NCCCCC2)c1 returned NTR1 ag -1, PKA-R1A act 10, dFosB activator -3, CAL PDZ FP-2 0 and PKA-R2B activ 3.
`CC(=O)Nc1ccc(NC(=O)c2cc([N+](=O)[O-])cc([N+](=O)[O-])c2)cc1` gave NTR1 ag 0, PKA-R1A act -4, dFosB activator 3, CAL PDZ FP-2 1 and PKA-R2B activ 3.
`CCn1c(SCC(=O)Nc2cccc(NC(C)=O)c2)nc2c([nH]c3ccccc32)c1=O` gave NTR1 ag 2, CAL PDZ FP-1 -4, PKA-R1A act -1, dFosB activator 9, CAL PDZ FP-2 -2 and PKA-R2B activ 0.
Screening Cc1ccc(-c2cc(C(=O)N/N=C/c3ccccc3O)n[nH]2)o1 returned NTR1 ag 0, CAL PDZ FP-1 -3, PKA-R1A act -2, dFosB activator 51*, CAL PDZ FP-2 -4 and PKA-R2B activ -5.
CSCC(O)Cn1ncc2ccccc2c1=O (centres undefined) was read as NTR1 ag 0, CAL PDZ FP-1 31*, PKA-R1A act -9, dFosB activator -11, CAL PDZ FP-2 -1 and PKA-R2B activ -11.
Screening Cn1ncc(=S)[nH]c1=S returned CAL PDZ FP-1 85*, PKA-R1A act -4, dFosB activator 2, CAL PDZ FP-2 0 and PKA-R2B activ -1.
Screening CCCNC(=O)c1cc(Cl)c(NC(=O)C2=CSCCO2)cc1OC returned NTR1 ag 1, CAL PDZ FP-1 5, PKA-R1A act 4, dFosB activator -7, CAL PDZ FP-2 -2 and PKA-R2B activ 9.
For CC(=O)CC1(O)C(=O)N(Cc2ccccc2)c2ccccc21 (centres undefined) the results were NTR1 ag -2, CAL PDZ FP-1 1, PKA-R1A act -3, dFosB activator 9, CAL PDZ FP-2 -1 and PKA-R2B activ -8.
For O=C(CC(=O)N/N=C/c1ccccc1)NCc1ccccc1 the results were NTR1 ag -1, CAL PDZ FP-1 147*, PKA-R1A act 6, dFosB activator 1, CAL PDZ FP-2 -1 and PKA-R2B activ -5.
`COc1ccccc1C(=O)NNC(=O)CCC(=O)NCc1ccccc1` gave NTR1 ag 0, CAL PDZ FP-1 -3, PKA-R1A act -5, dFosB activator -1, CAL PDZ FP-2 -2 and PKA-R2B activ -9.
Screening O=S(=O)(c1ccc(Cl)cc1)N1CCSC1c1ccco1 (centres undefined) returned NTR1 ag -3, CAL PDZ FP-1 164*, PKA-R1A act -7, dFosB activator -5, CAL PDZ FP-2 14 and PKA-R2B activ 3.
Screening CC(C)C[C@H]1CNC(=S)N1CC1CCCN1C[C@H](Cc1ccc(O)cc1)N1C[C@H](Cc2ccccc2)N(CC2CCCCCC2)C1=S (some centres undefined) returned CAL PDZ FP-1 -7, PKA-R1A act -7, dFosB activator inconclusive, CAL PDZ FP-2 -1 and PKA-R2B activ 2.
COc1cc(NCCCCCCN)c2ncccc2c1OC was read as CAL PDZ FP-1 0, PKA-R1A act -15, dFosB activator 18*, CAL PDZ FP-2 1 and PKA-R2B activ -8.
For CSc1ccccc1NC(=O)Nc1cccc(Cl)c1C the results were NTR1 ag 0, CAL PDZ FP-1 -6, PKA-R1A act -5, dFosB activator 6, CAL PDZ FP-2 -1 and PKA-R2B activ 2.
`COc1ccc(CC(=O)Nc2cccc(-c3ccc4nnc(C)n4n3)c2)cc1` gave NTR1 ag 2, CAL PDZ FP-1 -1, PKA-R1A act 1, dFosB activator 73*, CAL PDZ FP-2 -10 and PKA-R2B activ 10.
For CCN(c1ccccc1)S(=O)(=O)c1ccc(Cl)c(NC(=O)CSc2nc(N)cc(=O)[nH]2)c1 the results were PKA-R1A act -10 and PKA-R2B activ -6.
